Data set [1] in a line: Solubility of compound in water. It counts as physicochemical. As to conditions: buffer.
Data set [2] is described as follows: Kinetic Solubility of compound. The format is physicochemical.
Data set [3] is described as follows: Retention time of compound in PBS by LC-MS analysis. The format is physicochemical. As to conditions: buffer. In short, it runs like this: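 Compound incubated in PBS pH 7.4 or in serum, sampled every 12 h over 36 h, and analysed by LC-MS for parent and product peaks.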
Data set [4] is described as follows: Induction of H2S generation assessed as Cmax Induction of H2S generation assessed as Cmax at 150 uM incubated at 37 degC and pH 7.4 by fluorescence spectrophotometry. It counts as functional. In short, it runs like this: (§1)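 Donor at 150 µM final, mixed with 200 µM sulfonyl-azide fluorescent probe in buffer/acetonitrile (1:9) at set pH. Cuvette held in a water bath at 22 °C or 37 °C, with fluorescence read three times at intervals. H2S was quantified from a Na2S standard curve (0–200 µM, probe 200 µM).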

Data set [5] is described as follows: Induction of H2S generation assessed as Cmax at 150 uM incubated at 22 degC and pH 8 by fluorescence spectrophotometry. It counts as functional. In short, it runs like this:
as §1

Data set [6] can be described thus: Induction of H2S generation assessed as Cmax at 150 uM incubated at 22 degC and pH 5 by fluorescence spectrophotometry. The format is functional. The gist of the method:
as §1

The nature of data set [7]: Drug metabolism in Wistar rat liver homogenate assessed as metabolite 3b retention time incubated for 36 hrs by LC-MS analysis. The format is ADME, tissue-based. The settings on record: tissue homogenate.
A short description of data set [8]: Drug metabolism in Wistar rat heart homogenate assessed as metabolite formation incubated for 36 hrs by LC-MS. It counts as ADME, tissue-based. As to conditions: tissue homogenate.
Data set [9] is described as follows: Drug metabolism in Wistar rat kidney homogenate assessed as metabolite formation incubated for 36 hrs by LC-MS. The format is ADME, tissue-based. As to conditions: tissue homogenate.
The next data set concerns HT-29. The data set can be described thus: Cytotoxicity in human HT-29 cells assessed as growth inhibition incubated for 24 hrs by MTT assay. The settings on record: HT-29, 24 h. It counts as functional, cell-based. In short, it runs like this:
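Cells were grown in RPMI 1640 with 10% FBS at 37 °C and 10% CO2, seeded at 6×10^3 cells/well. Exposure was 24 h, with viability by MTT, in triplicate cultures. IC50 was reported as mean ± SD.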
A general note: Tetrazolium dyes change colour on reduction, which living cells bring about.

A short description of data set [10]: Toxicity in zebra fish assessed as decrease in survival rate at <=20 uM measured after 120 hpf by microscopic analysis relative control. The arrangement: species or system Danio rerio. As to conditions: zebrafish. In short, it runs like this:
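Wild-type AB zebrafish embryos were checked at 4 hpf, and normally developed ones were used. There were 100 embryos per group, split into three replicates, one per well in 200 µL solution under sealing film. Mortality was recorded at 24–168 hpf. Vehicle control was DMF diluted 1:1000. Values are mean ±SD of three independent experiments.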

Data set [11] is described as follows: Toxicity in zebra fish assessed as decrease in hatching rate at <=20 uM measured after 120 hpf by microscopic analysis relative control. The arrangement: species or system Danio rerio; scale not given: the % may be the effect or the level left. As to conditions: zebrafish, 5 µM.
The nature of data set [12]: Toxicity in zebrafish embryos assessed as embryo malformation rate at 1 to 20 uM measured after 96 hpf relative to control. As to conditions: in vivo. Details: species or system Danio rerio.
Data set [13] in a line: Acute toxicity in juvenile zebrafish assessed as decrease in locomotor activity measured as swimming distance at 10 uM measured at 144 hpf. As to conditions: in vivo, dose […]. The arrangement: species or system Danio rerio. In short, it runs like this: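 Wild-type AB zebrafish bred at 28 °C on a 14 h/10 h light cycle; normally developing embryos were selected at 4 hpf. Total swimming distance of juveniles was recorded over 5 min under visible light. DMF (1:1000) was the vehicle control, n = 100, three independent experiments, mean ± SD.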

Data set [14] is described as follows: Cytotoxicity against mouse RAW264.7 cells assessed as cell viability at 20 to 100 microM after 24 hrs by MTT assay. It counts as cell-based. As to conditions: dose 20-100 µM, read-out: Activity. The gist of the method:
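RAW264.7 macrophages in high-glucose DMEM with 10% heat-inactivated FBS, 37 °C, 5% CO2. LPS 1 µg/mL with or without compound (20 and 100 µM) for 24 h. Then MTT 4 h, formazan dissolved in DMSO, A570, expressed as % of control.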

The subject of data set [15] is H9c2. The data set can be described thus: Cardioprotective activity against H2O2- induced toxicity in rat H9c2 cells assessed as increase in survival rate at 50 uM incubated for 8 hrs co-treated with 400 uM H2O2 measured after 24 hrs by MTT assay relative to control. It counts as functional. The gist of the method: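 H9c2 cardiomyocytes injured with H2O2 (50, 200 or 400 µM) for 8 h together with compound (10–100 µM). Survival rate measured against the H2O2 model group. Six independent experiments, mean ± sd.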

Data set [16] can be described thus: Toxicity in zebra fish assessed as hatching rate at 0.5 uM measured after 120 hpf by microscopic analysis. The settings on record: zebrafish. The arrangement: species or system Danio rerio.
The nature of data set [17]: Cytotoxicity against rat H9C2 cells assessed as cell viability at 100 uM measured after 24 hrs by MTT assay. It counts as cell-based. The settings on record: read-out: Activity.
Data set [18] in a line: Induction of H2S generation assessed as half life at 150 uM incubated at 22 degC and pH 5 by fluorescence spectrophotometry. The format is functional. The gist of the method: as §1
A short description of data set [19]: Induction of H2S generation assessed as half life at 150 uM incubated at 37 degC and pH 1.2 by fluorescence spectrophotometry. It counts as functional. The gist of the method: as §1
Data set [20] can be described thus: Induction of H2S generation assessed as half life at 150 uM incubated at 37 degC and pH 7.4 by fluorescence spectrophotometry. It counts as functional. The gist of the method: as §1
For data set [21], the system named is RAW264.7. The data set is described as follows: Anti-inflammatory activity in mouse RAW264.7 cells assessed as inhibition of LPS-induced NO production at 100 uM preincubated for 4 hr followed by LPS addition and measured after 24 hrs relative to control. It counts as functional. In short, it runs like this: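 RAW264.7 cells exposed to LPS 1 µg/mL with compound (20 and 100 µM) for 24 h. Nitrite in medium measured by Griess reagent, […], against a sodium nitrite standard curve (0–100 µM). Four parallel groups, mean ± SD.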

Data set [22] relates to RAW264.7. The data set can be described thus: Anti-inflammatory activity in mouse RAW264.7 cells assessed as inhibition of LPS-induced IL-10 production at 20 uM preincubated for 4 hr followed by LPS addition and measured after 24 hrs. The format is functional, cell-based. In short, it runs like this: (§2)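 RAW264.7 cells given LPS 1 µg/mL with compound for 24 h, then lysed in RIPA and centrifuged. Protein was set to 0.1 mg/mL by BCA and mouse cytokine levels measured by sandwich ELISA kit. Four parallel groups, mean ± SD.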

In data set [23] the test system is RAW264.7. The data set can be described thus: Anti-inflammatory activity in mouse RAW264.7 cells assessed as inhibition of LPS-induced TNFalpha production at 20 uM preincubated for 4 hr followed by LPS addition and measured after 24 hrs relative to control. The format is functional, cell-based. The gist of the method: as §2
Data set [24] relates to H9c2. The data set is described as follows: Cardioprotective activity against H2O2- induced toxicity in rat H9c2 cells assessed as decrease in MDA level at 10 to 100 uM pretreated with H202 for 8 hrs followed by compound addition measured after 24 hrs. The format is functional, cell-based. As to conditions: dose microM 10-100, time 8.0 hrs.
In data set [25] the test system is H9c2. The data set can be described thus: Cytoprotective activity against H2O2-induced toxicity in rat H9c2 cells assessed as increase in SOD level at 10 to 100 uM pretreated with H202 for 8 hrs followed by compound addition measured after 24 hrs. The settings on record: dose microM 10-100, time 8.0 hrs. It counts as functional, cell-based.
Data set [26] in a line: Toxicity in zebrafish embryos assessed as embryo malformation rate at 20 uM measured after 96 hpf relative to control. The settings on record: in vivo. Details: species or system Danio rerio.

As a reminder, the IC50 is the midpoint of a concentration-inhibition curve. A word on the inhibition: it is how much of the control response was suppressed.

The source made the active and inactive calls. No cut-off for these calls is given here.

Take `S=P1(c2ccccc2)NCCCO1` (stereo unspecified): in data set [1], the solubility result is “Insoluble”. In [2], the Kinetic_solubility entry is given as “Soluble”. In addition, the figures for the Retention_time in data set [3] and in data set [7] were 9.649 min and 8.63 min, respectively. Besides, the Cmax in [4] came out at 26.5 µM; in [5], 25.6 µM; in data set [6], 24.9 µM. Besides, the Drug metabolism entry in [8] and in data set [9] was “Metabolite_Detected” each time. Also, the IC50 with HT-29 stood at 1050 µM. For the same molecule, the Activity is 50% in data set [10]; 50% in [11]; 2% in data set [12]; 257 mm in [13]; 5.1% in the data set on H9c2 [15]; “Non-Toxic” in data set [16]. Also, the viability at 24 h in [14] is 70%. For the same molecule, the viability at 24 h, 100 µM in data set [17] is over 90%. The T1/2 turned out to be 34.1 min in data set [18], 35.4 min in data set [19] and 35.7 min in [20].
On to `O=C([O-])[C@H](Cc1cc2ccccc2[nH]1)NP([O-])(=S)c1ccccc1.[Li+].[Li+]` (stereo partly specified), for which the Cmax is 124 µM in data set [4], 118 µM in data set [5] and 117 µM in [6]. The Retention_time in data set [7] is 7.9 min. The half-inhibitory concentration (IC50) in the data set with HT-29 amounted to 742 µM. In addition, the Activity is listed as 50% in data set [10]; 50% in data set [11]; 216 mm in [13]; “Non-Toxic” in data set [16]; 5% in data set [26]. Moreover, the inhibition at 100 µM with RAW264.7 [21] worked out at 50%. In addition, the outcome in the data set with RAW264.7 [22], in the data set with RAW264.7 [23], in the data set with H9c2 [24] and in the data set with H9c2 [25] was Active. Further, the viability at 24 h in data set [14] was found to be 70%. Moreover, the viability at 24 h, 100 µM in [17] is over 90%. The T1/2 in data set [18] stood at 3.53 min; in data set [19] it was 1.51 min; in data set [20], 3.07 min.
